proCasp3 act: activators of human procaspase-3; hit rate 0.11% among 330,000; recombinant procaspase-3 D3A, Ac-DEVD-pNA absorbance 405 nm; AID 463141; activation, % at 8.5 µM;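 active means activation above the mean of all tested compounds plus 3 SD, cut at about 21% in these data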;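 further: 0% = DMSO alone and 100% = DMSO wells spiked with extra 5 µM PC-3 D3A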
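Assay system: Procaspase-3 D3A mutant, all three cleavage aspartates alanine. Buffer or medium: Zinc-free HEPES saline buffer with Triton X-100. Times: 1 h compound preincubation, 2 h substrate hydrolysis at 25 °C. Measured by: 405 nm absorbance of p-nitroaniline, reads at 0 and 120 min. Read-out basis: percent activation relative to control range. Replicates: singlicate.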
Rce1 inh: yeast Ras-converting enzyme inhibition; yeast membranes, quenched prenylated peptide cleavage fluorescence; calls only; hit rate 0.27% among 290,000;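 active means fall in fluorescence gain of 50% or more versus controls, with final raw signal at or below 3038400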;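 further: plate controls were neutral control wells for no effect and wells lacking membranes for full effect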
Target sequence (Q03530 whole entry, looked up): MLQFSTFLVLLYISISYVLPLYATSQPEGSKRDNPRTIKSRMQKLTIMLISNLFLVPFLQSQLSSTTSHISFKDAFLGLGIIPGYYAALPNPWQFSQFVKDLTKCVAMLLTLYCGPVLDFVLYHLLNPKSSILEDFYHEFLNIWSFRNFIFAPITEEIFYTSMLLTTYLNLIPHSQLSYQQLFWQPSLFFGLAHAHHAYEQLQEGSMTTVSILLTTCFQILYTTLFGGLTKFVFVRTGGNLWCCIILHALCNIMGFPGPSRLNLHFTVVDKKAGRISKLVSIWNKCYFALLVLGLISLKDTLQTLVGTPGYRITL
procasp7 counter: activates human procaspase-7, counter-screen for procaspase-3 activators; hit rate 0.093% among 330,000; recombinant procaspase-7, Ac-DEVD-pNA absorbance 405 nm; D23A/D198A/D206A triple mutant, cannot self-cleave; scale: DMSO 0, 5 µM enzyme 100; activation, % at 8.5 µM; P55210;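 active means percent activation above the screen-wide mean plus 3 SD, cut at about 25% in these data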
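Assay system: Uncleavable procaspase-7 mutant enzyme; Input: 2 µM procaspase-7 mutant as dispensed; Also added: DEVD-pNA substrate; Medium: Zinc-free HEPES pH 7.4 with 300 mM NaCl, 0.01% Triton X-100; Timing: 1 h compound preincubation, 2 h substrate cleavage, 25 °C; Measured by: Epi-absorbance of released pNA at 405 nm, two timepoints.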
p-CIP stab down: compounds decreasing mouse p/CIP protein stability | decrease of EGFP signal, % at 10 µM | Q05BA5 | AID 1984 | hit rate 0.01% among 290,000 | F442A p/CIP-EGFP cells, EGFP fluorescence, 16 h;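 active means EGFP signal decrease of at least 30% at 10 µM or well 3 SD below plate mean, unless failing retest; inactive means the rest, including hits failing retest or dose response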
Lipid droplet: modulators of hepatic lipid droplet formation; AID 1656; hit rate 0.4% among 240,000; AML12 mouse hepatocytes, oleate lipid droplets, BODIPY imaging; inhibition, % at 6.5 µM;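 active means lipid droplet intensity inhibited by at least 50%, with more than 500 cells counted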
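material = mouse AML12 hepatocyte cell line, fixed after treatment | also added = 100 µM oleic acid challenge | doses = compound at 6.5 µM only | schedule = overnight exposure | technique = Image-based BODIPY and DAPI two-channel analysis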
GAA850 FXN act: activators of GAA850 frataxin (FXN) promoter; hit rate 0.56% among 360,000; HEK293 lucGAA850 FXN promoter luciferase reporter, 24 h; percent of 10 µM SAHA response; activation, % at 6 µM;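 active means activation above the average of all compounds screened plus 3 SD, cutoff fixed separately per campaign, cut at about 7.5% in these data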;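 further: 0% = DMSO wells and 100% = 10 µM SAHA wells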
GAA30 FXN cntr: GAA30 FXN promoter activation counter-screen | shares compounds with GAA850 FXN act | HEK293 lucGAA30 FXN promoter luciferase, 24 h; DMSO = 0%, 5 µM ipriflavone = 100% | activation, % at 6 µM | hit rate 66% among 1,900;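 active means mean activation above the mean of solvent-only control wells plus 3 SD, cut at about 22% in these data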;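 further: counterscreen of GAA850 promoter hits where activity marks nonselective or luminescence artifacts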
FXN GAA850 conf: GAA850 FXN promoter activation confirmation; shares compounds with GAA850 FXN act; HEK293 lucGAA850 FXN promoter luciferase reporter, 24 h; 100% = activation by SAHA; activation, % at 6 µM; hit rate 86% among 1,900;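 active means mean activation above a set limit taken from the primary screen, cut at about 8% in these data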;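 further: 0% = DMSO wells and 100% = 10 µM SAHA wells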
* hit, by the source's call; i = inactive; nt = not tested or not shown. Hits are enriched below; roughly 1.2% of the tested compounds scored in any of these assays.

SMILES | proCasp3 act | Rce1 inh | procasp7 counter | p-CIP stab down | Lipid droplet | GAA850 FXN act | GAA30 FXN cntr | FXN GAA850 conf
O=C(Cn1ncc(Cl)c(Cl)c1=O)Nc1ccc2c(c1)OCO2 | 3 | nt | -12 | nt | nt | 11* | 8 | 12*
CCCCOP(=O)(c1ccc(N(C)C)cc1)C(O)c1ccc(N(C)C)cc1 (centres undefined) | 3 | i | -5 | -13 | -10 | 1 | nt | nt
C=C1CCN([C@@H](CC(C)C)C(=O)Nc2ccc(OC)cc2)S(=O)(=O)c2ccccc21 | 0 | i | 1 | nt | nt | 14* | 22* | 11*
COc1ccc2c(c1)C1(Nc3ccccc3-c3nc4ccccc4n31)C(=O)N2 (centres undefined) | 4 | i | 2 | 5 | -26 | -1 | nt | nt
CC1(Cc2ccc(OC(F)(F)F)cc2)C(=O)Nc2ccc(S(=O)(=O)NC3CCCCC3)cc21 (centres undefined) | nt | nt | nt | nt | nt | 1 | nt | nt
c1cc(-c2ccc(N3CCOCC3)cc2)n2cnnc2c1 | nt | nt | nt | nt | nt | 2 | nt | nt
COCCNc1nc(NCc2cc(-c3ccc(OC)cc3)no2)c2sccc2n1 | nt | nt | nt | nt | nt | -3 | nt | nt
CN(C)CC/C=C1\c2ccccc2Sc2ccc(Cl)cc21 | -9 | i | -26 | 6 | -11 | -1 | nt | nt
COc1ccc(NC(=O)CN(C)C(=O)c2oc3c(ccc4ccccc43)c2C)cc1 | 3 | nt | 5 | nt | nt | 1 | nt | nt
CC1(Cc2ccc(Cl)cc2)C(=O)Nc2ccc(S(=O)(=O)NC3CCCCC3)cc21 (centres undefined) | nt | nt | nt | nt | nt | 8.3* | -11 | 1
CCc1ccc(NC2=CC(=O)CC(C)(C)C2)cc1 | 11 | i | 10 | -21 | 7 | 1 | nt | nt
OC[C@H]1O[C@@H](c2nc(-c3ccc(CN4CCOCC4)cc3)no2)[C@H](O)[C@@H](O)[C@H]1O | nt | nt | nt | nt | nt | -1 | nt | nt
CC(C)Cc1ccc(C(C)C(N)=NCCc2ccccc2)cc1 (centres undefined) | nt | i | nt | 33 | -14 | 11* | -22 | 36*
Cc1cc2c(cc1S(=O)(=O)NCc1ccccc1)n(C)c(=O)c(=O)n2C | 7 | i | -2 | -4 | -2 | 0 | nt | nt
CCc1nc2c(OCC(=O)C(C)(C)C)cccn2c1N(C)C(=O)COc1ccccc1 | nt | nt | nt | nt | nt | 2 | nt | nt
COc1ccc(C2CCCCC2SCC(=O)O)cc1OC (centres undefined) | nt | nt | nt | nt | nt | -2 | nt | nt
COc1ccc(N2Cc3ccc(OC)c(OC)c3C2=O)cc1 | 3 | i | 2 | 6 | 20 | 8.5* | 100* | 28*
Cc1cc(Br)ccc1NC(=O)CNC(=O)Cn1ncc(Cl)c(Cl)c1=O | 3 | nt | 1 | 4 | 1 | 8.7* | 1 | -16
COC(=O)c1cc(-c2ccc(OC)cc2)on1 | 2 | i | 7 | -15 | -16 | -1 | nt | nt
Cn1c2nc3ccccc3c-2nc2ccccc21 | nt | nt | nt | nt | nt | 11* | 115* | 35*
CCS(=O)(=O)N1Cc2ccccc2CC1C(=O)NC(C)C12CC3CC(CC(C3)C1)C2 (centres undefined) | -4 | i | 6 | -3 | -4 | 12* | 27* | 14*
NC(Cc1ccc(Cl)cc1)c1csc(NC(=O)Nc2ccccc2)n1 (centres undefined) | nt | nt | nt | nt | nt | 7.6* | 14 | 11*
